Laboratory results taken from ChEMBL document CHEMBL1126317, “2-(aminoalkyl)-5-nitropyrazolo[3,4,5-kl]acridines, a new class of anticancer agents” (1992).

Key:
Assay type in all cases: functional
Mus musculus [1] = experiment: In vivo antitumor activity of the compound(ip, 12.5 mg/kg for 5 days) against CD2F1 mice implanted intraperitoneally with P388 leukemia cells; Day 30 survivors=2/6; conditions: route intraperitoneal
Mus musculus [2] = experiment: In vivo antitumor activity of the compound(ip, 12.5 mg/kg for 5 days) against CD2F1 mice implanted intraperitoneally with P388 leukemia cells.; conditions: route intraperitoneal
L1210 = experiment: In vitro antitumor activity against L1210 leukemia cell line.; conditions: Mus musculus, read-out: ID50 (the source's name)
HCT-8 = experiment: In vitro antitumor activity against HCT-8 colon cancer cell line.; conditions: Homo sapiens, read-out: ID50 (the source's name)
Mus musculus [3] = experiment: In vivo antitumor activity of the compound(ip, 3 mg/kg for 5 days) against CD2F1 mice implanted intraperitoneally with P388 leukemia cells.; conditions: route intraperitoneal
[4] = Ratio of the ID50's showing antitumor activity against HCT-8 and L1210 leukemia cell lines.
Procedure, shortened: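 Ratio taken as ID50 in HCT-8 cells divided by ID50 in L1210 cells, both ID50s expressed as molar concentrations.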

Mus musculus [5] = experiment: In vivo antitumor activity of the compound(ip, 6.25 mg/kg for 5 days) against CD2F1 mice implanted intraperitoneally with P388 leukemia cells; Day 30 survivors=5/6; conditions: route intraperitoneal
Mus musculus [6] = experiment: In vivo antitumor activity of the compound(ip, 6.25 mg/kg for 5 days) against CD2F1 mice implanted intraperitoneally with P388 leukemia cells.; conditions: route intraperitoneal
Mus musculus [7] = experiment: In vivo antitumor activity of the compound(ip, 6.25 mg/kg for 5 days) against CD2F1 mice implanted intraperitoneally with P388 leukemia cells; Day 30 survivors=6/6; conditions: route intraperitoneal
Mus musculus [8] = experiment: In vivo antitumor activity of the compound(ip, 12.5 mg/kg for 5 days) against CD2F1 mice implanted intraperitoneally with P388 leukemia cells; Day 30 survivors=3/6; conditions: route intraperitoneal
Mus musculus [9] = experiment: In vivo antitumor activity of the compound(ip, 3.12 mg/kg for 5 days) against CD2F1 mice implanted intraperitoneally with P388 leukemia cells.; conditions: route intraperitoneal
Mus musculus [10] = experiment: In vivo antitumor activity of the compound(ip, 3.12 mg/kg for 5 days) against CD2F1 mice implanted intraperitoneally with P388 leukemia cells; Day 30 survivors=1/6; conditions: route intraperitoneal
Mus musculus [11] = experiment: In vivo antitumor activity of the compound(ip, 3.12 mg/kg for 5 days) against CD2F1 mice implanted intraperitoneally with P388 leukemia cells; Day 30 survivors=4/6; conditions: route intraperitoneal

CCN(CC)CCN1Nc2c3cc(O[Si](C)(C)C(C)(C)C)ccc3nc3c([N+](=O)[O-])ccc1c23.CS(=O)(=O)O
Activity (Mus musculus [1]): 2 | T/C (Mus musculus [2]): 228% | IC50 (L1210): 1.7 nM

CCN(CC)CCN1Nc2c3cc(O)ccc3nc3c([N+](=O)[O-])ccc1c23.CS(=O)(=O)O
IC50 (HCT-8): 13 nM | T/C (Mus musculus [3]): 180% | Ratio [4]: 6.5 | IC50 (L1210): 2 nM

CCN(CC)CCN1Nc2c3cc(OC(=O)C(C)(C)C)ccc3nc3c([N+](=O)[O-])ccc1c23.CS(=O)(=O)O
Activity (Mus musculus [5]): 5 | IC50 (HCT-8): 9.7 nM | T/C (Mus musculus [6]): 283% | Ratio [4]: 0.97 | IC50 (L1210): 1 nM

CS(=O)(=O)O.O=[N+]([O-])c1ccc2c3c(c4cc(O)ccc4nc13)NN2CCNCCO
Activity (Mus musculus [7]): 6 | T/C (Mus musculus [6]): 275% | IC50 (L1210): 4.8 nM

CCN(CC)CCN1Nc2c3c(Cl)c(OC)ccc3nc3c([N+](=O)[O-])ccc1c23.CS(=O)(=O)O
T/C (Mus musculus [2]): 230% | Activity (Mus musculus [8]): 3 | IC50 (L1210): 61 nM

CC(=O)Oc1ccc2c(c1)-c1nn(CCN3CCCC3)c3ccc([N+](=O)[O-])c(c13)N2.CS(=O)(=O)O
T/C (Mus musculus [9]): 236% | Activity (Mus musculus [10]): 1 | IC50 (L1210): 2.2 nM

CCN(CC)CCN1Nc2c3cc(OC(C)=O)ccc3nc3c([N+](=O)[O-])ccc1c23.CS(=O)(=O)O
IC50 (HCT-8): 5.3 nM | Activity (Mus musculus [11]): 4 | T/C (Mus musculus [9]): 283% | Ratio [4]: 1.4 | IC50 (L1210): 3.8 nM
